ChEMBL document CHEMBL2040792, “New chromene scaffolds for adenosine A(2A) receptors: synthesis, pharmacology and structure-activity relationships” (Eur J Med Chem, 2012)

What was measured:
[1] = biological target: T1, Adenosine receptor A3 (Homo sapiens) (UniProt P0DMS8); experiment: Displacement of [3H]NECA from human adenosine A3 receptor expressed in human HeLa cells at 10 uM after 180 mins by beta scintillation counting; assay type: cell-based
T1 sequence (whole entry): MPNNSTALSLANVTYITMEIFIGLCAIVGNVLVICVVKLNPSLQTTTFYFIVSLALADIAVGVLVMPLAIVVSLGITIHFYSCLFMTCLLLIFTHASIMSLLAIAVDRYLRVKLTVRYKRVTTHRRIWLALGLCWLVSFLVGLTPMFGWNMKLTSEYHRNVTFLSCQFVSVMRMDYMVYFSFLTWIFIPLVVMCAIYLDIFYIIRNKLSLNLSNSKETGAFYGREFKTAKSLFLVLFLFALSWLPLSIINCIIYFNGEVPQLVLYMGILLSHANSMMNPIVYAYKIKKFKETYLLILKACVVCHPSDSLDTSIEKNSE
Outline: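 HeLa-A3 membranes (90 µg protein) in 50 mM Tris-HCl, 1 mM EDTA, 5 mM MgCl2, 2 UI/mL adenosine deaminase, pH 7.4. Test compound at 10 µM with 30 nM [3H]NECA, 180 min at 25 °C, in triplicate. Nonspecific binding with 100 µM (R)-PIA. Percent inhibition read after GF/B filtration.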

[2] = biological target: T2, Adenosine receptor A2b (Homo sapiens, UniProt P29275); experiment: Displacement of [3H]DPCPX from human adenosine A2B receptor expressed in HEK293 cells after 30 mins by beta scintillation counting; assay type: cell-based
T2 sequence (P29275 whole entry): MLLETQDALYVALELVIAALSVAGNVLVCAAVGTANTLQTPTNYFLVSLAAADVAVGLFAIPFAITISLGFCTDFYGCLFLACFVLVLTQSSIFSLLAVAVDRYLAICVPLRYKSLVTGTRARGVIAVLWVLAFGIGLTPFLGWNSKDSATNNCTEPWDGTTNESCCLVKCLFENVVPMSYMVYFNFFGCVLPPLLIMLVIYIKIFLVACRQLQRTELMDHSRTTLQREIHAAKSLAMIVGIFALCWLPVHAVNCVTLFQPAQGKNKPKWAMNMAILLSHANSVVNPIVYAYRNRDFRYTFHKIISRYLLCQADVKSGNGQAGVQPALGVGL
Outline: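 HEK-293-A2B membranes (18 µg protein) in 50 mM Tris-HCl, 1 mM EDTA, 10 mM MgCl2, 0.1 mM benzamidine, 10 µg/mL bacitracin, 2 UI/mL adenosine deaminase, pH 6.5, with 35 nM [3H]DPCPX. Nonspecific binding with 400 µM NECA. Incubated 30 min at 25 °C, in duplicate. Six concentrations (10 nM-100 µM); IC50 by nonlinear regression, Ki by Cheng-Prusoff.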

[3] = biological target: T3, Adenosine receptor A2a (Homo sapiens, UniProt P29274); experiment: Displacement of [3H]ZM241385 from human adenosine A2A receptor expressed in human HeLa cells after 30 mins by beta scintillation counting; assay type: cell-based
Outline: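 HeLa-A2A membranes (10 µg protein) in 50 mM Tris-HCl, 1 mM EDTA, 10 mM MgCl2, 2 UI/mL adenosine deaminase, pH 7.4, with 3 nM [3H]ZM241385. Nonspecific binding with 50 µM NECA. Incubated 30 min at 25 °C, in duplicate. Six concentrations (10 nM-100 µM); IC50 by nonlinear regression, converted to Ki by Cheng-Prusoff.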

[4] = biological target: T4, Adenosine receptor A2b (Homo sapiens) (UniProt P29275); experiment: Displacement of [3H]DPCPX from human adenosine A2B receptor expressed in HEK293 cells at 10 uM after 30 mins by beta scintillation counting; assay type: cell-based
T4 sequence (whole entry): T2 sequence (P29275 whole entry)
Outline: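 Percent inhibition at 10 µM in HEK-293-A2B membranes (18 µg protein), pH 6.5 Tris buffer with benzamidine, bacitracin and adenosine deaminase. 35 nM [3H]DPCPX, 30 min at 25 °C, in duplicate. Nonspecific binding with 400 µM NECA.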

[5] = biological target: T5, Adenosine receptor A1 (Homo sapiens) (UniProt P30542); experiment: Displacement of [3H]DPCPX from human adenosine A1 receptor expressed in CHO cells at 10 uM after 60 mins by beta scintillation counting; assay type: cell-based
T5 sequence (whole entry): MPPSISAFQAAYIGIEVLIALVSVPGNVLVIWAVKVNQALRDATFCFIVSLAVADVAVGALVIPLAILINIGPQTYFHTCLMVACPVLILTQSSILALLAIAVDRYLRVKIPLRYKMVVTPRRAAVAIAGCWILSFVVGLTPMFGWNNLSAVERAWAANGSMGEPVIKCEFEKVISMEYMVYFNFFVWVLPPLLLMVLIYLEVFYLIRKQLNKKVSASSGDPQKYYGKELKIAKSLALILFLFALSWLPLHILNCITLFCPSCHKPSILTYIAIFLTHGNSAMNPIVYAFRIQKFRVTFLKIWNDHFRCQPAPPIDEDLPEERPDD
Outline: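 CHO-A1 membranes (15 µg protein) in Hepes/NaCl/MgCl2 buffer with adenosine deaminase, pH 7.4. Test compound at 10 µM with 2 nM [3H]DPCPX, 60 min at 25 °C, in duplicate. Nonspecific binding with 10 µM (R)-PIA. Percent inhibition read after filtration.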

[6] = biological target: T3, Adenosine receptor A2a; experiment: Displacement of [3H]ZM241385 from human adenosine A2A receptor expressed in human HeLa cells at 10 uM after 30 mins by beta scintillation counting; assay type: cell-based
Outline: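 Single-point screen at 10 µM on HeLa-A2A membranes (10 µg protein), Tris/EDTA/MgCl2 buffer with adenosine deaminase, pH 7.4. 3 nM [3H]ZM241385, 30 min at 25 °C, in duplicate. Nonspecific binding with 50 µM NECA. Percent inhibition.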

[7] = biological target: T6, Adenosine receptor A1 (Homo sapiens, UniProt P30542); experiment: Displacement of [3H]DPCPX from human adenosine A1 receptor expressed in CHO cells after 60 mins by beta scintillation counting; assay type: cell-based
T6 sequence (P30542 whole entry): T5 sequence (whole entry)
Outline: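 CHO-A1 membranes (15 µg protein) in 20 mM Hepes, 100 mM NaCl, 10 mM MgCl2, 2 UI/ml adenosine deaminase, pH 7.4, with 2 nM [3H]DPCPX. Nonspecific binding defined with 10 µM (R)-PIA. Incubated 60 min at 25 °C, run in duplicate, then filtered. Six concentrations tested (10 nM-100 µM); IC50 from nonlinear regression, Ki by Cheng-Prusoff.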

[8] = biological target: T3, Adenosine receptor A2a; experiment: Antagonist activity at human adenosine A2A receptor expressed in CHO cells assessed as inhibition of NECA-induced cAMP accumulation incubated for 15 mins prior to NECA-induction measured after 15 mins by enzyme immunoassay relative to control; assay type: functional, cell-based
Outline: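 Stably transfected CHO cells grown with dialyzed FBS, washed in DMEM F-12 with 25 mM HEPES pH 7.4 and 30 μM rolipram. Antagonist preincubated 15 min, then NECA (0.1 nM-1 mM) added for a further 15 min. cAMP measured by enzyme immunoassay. NECA curves fitted to a sigmoidal equation; pKB derived from the EC50 shift at one antagonist concentration.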

T3 sequence (P29274 whole entry): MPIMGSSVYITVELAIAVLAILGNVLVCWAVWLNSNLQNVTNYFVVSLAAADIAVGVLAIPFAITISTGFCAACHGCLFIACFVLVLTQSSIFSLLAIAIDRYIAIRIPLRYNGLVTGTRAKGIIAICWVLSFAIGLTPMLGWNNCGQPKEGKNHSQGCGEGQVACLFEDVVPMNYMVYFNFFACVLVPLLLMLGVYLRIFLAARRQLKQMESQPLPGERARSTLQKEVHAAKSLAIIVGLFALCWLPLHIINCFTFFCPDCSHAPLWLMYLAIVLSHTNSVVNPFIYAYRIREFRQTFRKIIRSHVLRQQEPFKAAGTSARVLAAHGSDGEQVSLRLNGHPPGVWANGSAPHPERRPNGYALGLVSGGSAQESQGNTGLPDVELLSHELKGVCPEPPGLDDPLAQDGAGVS

Row | SMILES | inhibition [1] | Ki [2] | Ki [3] | inhibition [4] | inhibition [5] | inhibition [6] | Ki [7] | pKb [8]
1 | COc1cccc2cc(C(=O)NCCCN3CCN(CCCNC(=O)c4cc5cccc(OC)c5oc4=N)CC3)c(=N)oc12 | 20% | 10000 nM | 316 nM | > 70% | > 70% | > 70% | 2510 nM | –
2 | COc1cccc2cc(C(N)=O)c(=N)oc12 | 33% | 316 nM | 79.4 nM | > 70% | > 70% | > 70% | 398 nM | 6.59
3 | COCCNC(=O)c1cc2cccc(OC)c2oc1=N | 15% | – | 501 nM | 43% | > 70% | > 70% | 6310 nM | –
4 | COc1cccc2cc(C(=O)NC3CCCCC3)c(=N)oc12 | 16% | 20000 nM | 398 nM | > 70% | 40% | > 70% | – | 6.1
5 | COc1cccc2cc(C(=O)NCCCOCCCCOCCCNC(=O)c3cc4cccc(OC)c4oc3=N)c(=N)oc12 | 23% | – | 398 nM | 44% | 30% | > 70% | – | 6.36
6 | COc1cccc2cc(C(=O)NC3CCCC3)c(=N)oc12 | 20% | – | 398 nM | 47% | > 70% | > 70% | 3160 nM | –
7 | COC(=O)/C(C#N)=C/c1cccc(OC)c1O | 45% | 1000 nM | 316 nM | > 70% | > 70% | > 70% | 2510 nM | –
8 | COc1cccc2cc(C(=O)NCCc3ccc(O)cc3)c(=N)oc12 | 30% | 631 nM | 126 nM | > 70% | 35% | > 70% | – | 6.54
